A selection: hits, their analogues and other compounds. The true share with any hit is near 1.7%.
Rpn11 block: Rpn11 (PSMD14) deubiquitinase inhibitors, primary screen, biochemical, fluorescence polarization, uHTS. 26S proteasome non-ATPase regulatory subunit 14 (Homo sapiens), O00487. human 26S proteasome, Ub4-pepOG fluorescence polarization; 20S core pre-blocked with epoxomicin. inhibition, % at 20 µM. hit rate 0.59% among 360,000. AID 588493, 2011;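 active = inhibition at 20 µM, scaled to each plate's controls, above about 33%, limit read from the data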
Target sequence (O00487 whole entry, looked up): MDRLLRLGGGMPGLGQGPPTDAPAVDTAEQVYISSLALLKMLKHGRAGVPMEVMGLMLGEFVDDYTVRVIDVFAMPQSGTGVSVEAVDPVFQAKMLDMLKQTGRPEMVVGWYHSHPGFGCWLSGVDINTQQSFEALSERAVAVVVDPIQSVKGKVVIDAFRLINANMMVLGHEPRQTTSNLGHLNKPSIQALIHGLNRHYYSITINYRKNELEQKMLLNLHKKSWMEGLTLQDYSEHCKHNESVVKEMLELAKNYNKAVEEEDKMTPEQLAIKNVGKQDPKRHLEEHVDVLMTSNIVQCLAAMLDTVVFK
PLCg1 inh: PLC-gamma1 enzyme inhibitors, primary screen, biochemical, fluorescence, purified enzyme; 1-phosphatidylinositol 4,5-bisphosphate phosphodiesterase gamma-1 (Homo sapiens), P19174; fluorogenic substrate; inhibition, % at 12.2 µM; hit rate 0.84% among 370,000; AID 720700, 2013; in the data active = inhibition above about 9.5%
PLC-beta3 inh: human PLC-beta3 inhibitors, primary screen, biochemical, fluorescence | Purified PLC-beta3, fluorogenic substrate | inhibition, % at 12.2 µM | hit rate 0.18% among 370,000; in the data active = inhibition above about 11%
UCH37 inh: inhibitors of human UCH37 deubiquitinase, primary screen, biochemical, Ub-AMC cleavage, fluorescence. purified proteasome/UCH37. inhibition, % (no concentration beside the values). hit rate 0.33% among 330,000;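 active = mean inhibition over replicate wells above about 20%, limit read from the data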
Target sequence (Q9Y5K5 whole entry, looked up): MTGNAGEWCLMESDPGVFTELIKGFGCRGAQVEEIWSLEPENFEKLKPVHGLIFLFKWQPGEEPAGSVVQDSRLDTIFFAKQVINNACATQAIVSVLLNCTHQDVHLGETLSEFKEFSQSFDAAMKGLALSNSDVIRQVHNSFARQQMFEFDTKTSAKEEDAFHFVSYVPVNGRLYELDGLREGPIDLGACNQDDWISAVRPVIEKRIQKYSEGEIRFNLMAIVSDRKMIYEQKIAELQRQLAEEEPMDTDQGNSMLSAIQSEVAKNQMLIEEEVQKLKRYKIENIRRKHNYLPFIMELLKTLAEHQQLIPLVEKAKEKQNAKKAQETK
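Schedule: 30 min plus 25 min, room temperature / Material: human UCH37 within purified proteasomes / Technique: AMC fluorescence intensity at 355/460 nm / Buffer or medium: pH 7.4 Tris-HCl (50 mM) with ovalbumin, ATP-MgCl2, DTT / Controls: wells without proteasome as full block, compound-free enzyme plus substrate as uninhibited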
Rpn11 confirm: Rpn11 (PSMD14) deubiquitinase inhibitors, confirmation, biochemical, fluorescence polarization, single concentration; AID 602318, 2012; purified human 26S proteasome, Ub4-pepOG fluorescence polarization; proteasome pretreated with epoxomicin; shares compounds with Rpn11 block; hit rate 29% among 1,900; inhibition, % at 20 µM
MMP-2 counter: MMP-2 enzyme inhibition, confirmation, counter-screen for RPN11 inhibitor project, biochemical, fluorescence, single concentration. shares compounds with Rpn11 block. recombinant MMP-2, FRET peptide cleavage fluorescence. inhibition, % at 20 µM. hit rate 4% among 1,900;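 note: human MMP-2 activated beforehand with APMA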
Thrombin FP: bovine thrombin protease inhibition, confirmation, counter-screen for Rpn11 inhibitor project, biochemical, fluorescence polarization, single concentration; shares compounds with Rpn11 block; bovine thrombin cleavage of Ub4-pepOG; inhibition, % at 20 µM; hit rate 13% among 1,900;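 active = mean inhibition at least 40% at 20 µM, or signal 3 deviations below plate average, so some actives read negative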
Large screens that a line does not name were inactive (follow-up assays come after a bar, where shown). Cut-off read from the data, not from the text of the source, unless noted: active = inhibition above about 40%; inactive = the rest.

Cc1c2c(=O)n(-c3nc4ccccc4s3)nc-2cc(O)n1Cc1ccccc1	Rpn11 block 41 (no result: PLCg1 inh, PLC-beta3 inh) | Rpn11 confirm inactive | MMP-2 counter inactive | Thrombin FP inactive
Cc1[nH][nH]c(=O)c1C(c1ccc(Br)cc1)c1c(C)[nH][nH]c1=O	none
CC(C)c1ccc2c(c1)C1Cc3ccccc3C1N2 (stereo not drawn)	Rpn11 block 57 | Rpn11 confirm inactive | MMP-2 counter inactive | Thrombin FP inactive
O=C(CN1C(=O)S/C(=C\c2ccc(-c3cc(C(=O)O)ccc3Cl)o2)C1=O)Nc1ccc2c(c1)OCO2	Rpn11 block 169 (no result: UCH37 inh) | Rpn11 confirm inactive | MMP-2 counter inactive | Thrombin FP inactive
O=C(NN=Cc1ccc(-c2cccc(C(F)(F)F)c2)o1)c1cccc(F)c1	none (no result: Rpn11 block, PLCg1 inh, PLC-beta3 inh)
ON=C(c1ccc(Cl)cc1)c1ncc(C(F)(F)F)cc1Cl	none (no result: Rpn11 block, PLCg1 inh, PLC-beta3 inh)
COc1cc(/C=C2/C(=N)N3C(=NC2=O)SN=C3S(C)(=O)=O)ccc1OC(=O)c1ccco1	Rpn11 block 69 | Rpn11 confirm 67 | MMP-2 counter inactive | Thrombin FP inactive
O=C1N/C(=C/c2cccn2-c2ccccc2)C(=O)N1Cc1ccc(F)cc1	Rpn11 block 42 | Rpn11 confirm inactive | MMP-2 counter inactive | Thrombin FP inactive
O=C(Cc1cc(=O)[nH][nH]1)NN=C/C=C/c1ccccc1	none (no result: Rpn11 block, PLCg1 inh, PLC-beta3 inh)
COc1cc(C=NNC(=O)c2cccnc2)cc2c1OCO2	none (no result: Rpn11 block, PLCg1 inh, PLC-beta3 inh)
N#Cc1c(-c2ccccc2)c(C#N)c2nc3ccccc3n2c1N	none
COc1cc(C=NNC(=O)c2ccccc2)ccc1OS(=O)(=O)c1ccccc1	none (no result: Rpn11 block, PLCg1 inh, PLC-beta3 inh)
COc1ccc(S(=O)(=O)Nc2ccccc2C)cc1	none
Cc1n[nH]c(=S)n1N=Cc1ccccc1	none (no result: Rpn11 block, PLCg1 inh, PLC-beta3 inh)
CCOc1cc(/C=C2/C(=N)N3C(=NC2=O)SN=C3S(=O)(=O)CC)ccc1OC(=O)c1ccco1	Rpn11 block 56 | Rpn11 confirm inactive | MMP-2 counter inactive | Thrombin FP inactive
Cc1ccc([C@@H]2[C@@H]3C(=O)N(C)C(=O)[C@@H]3[C@]3(C)C(=O)N(Cc4ccccn4)CC(=O)N23)o1	none
CC(C)NC(=O)CSc1nnc2sc3ccccc3n12	none (no result: PLCg1 inh, PLC-beta3 inh)
CCn1c2ccccc2c2cc(/C=N/NC(=O)c3cccc(C)c3)ccc21	Rpn11 block 147 (no result: UCH37 inh) | Rpn11 confirm inactive | MMP-2 counter inactive | Thrombin FP inactive
N#C/C(=C\c1ccc(O)c(O)c1)C(=O)NCCc1ccccc1	none
CCNC(=S)NN=Cc1ccccc1[N+](=O)[O-]	none (no result: Rpn11 block, PLCg1 inh, PLC-beta3 inh)
Cc1cc(O)c(C)c(O)c1C=NNC(=O)c1cccnc1	none (no result: Rpn11 block, PLCg1 inh, PLC-beta3 inh)
COc1ccc(N2CCN(C(c3cc(OC)ccc3OC)c3nnnn3Cc3ccco3)CC2)cc1 (stereo not drawn)	Rpn11 block 30 | Rpn11 confirm inactive | MMP-2 counter inactive | Thrombin FP inactive
COC(=O)COc1ccc(C(c2c(C)[nH][nH]c2=O)c2c(C)[nH][nH]c2=O)cc1	none
O=C(Sc1cccc2cccnc12)c1ccccc1Br	Rpn11 block 85 (no result: UCH37 inh) | Rpn11 confirm 65 | MMP-2 counter inactive | Thrombin FP inactive
CCOc1cc(C=Nn2cnnc2)ccc1OS(=O)(=O)c1ccccc1	none (no result: Rpn11 block, PLCg1 inh, PLC-beta3 inh)
S=C(Nc1cc(Cl)ccc1Oc1ccccc1)N1CCN(c2ccccn2)CC1	Rpn11 block 36 | Rpn11 confirm inactive | MMP-2 counter 47 | Thrombin FP inactive
CC(CC(=O)Nc1ccc(N(C)C)cc1)=NNC(=O)c1cnccn1	none (no result: Rpn11 block, PLCg1 inh, PLC-beta3 inh)
COc1cc(/C=C(\C#N)C(=O)Nc2ccc3c(c2)OCCO3)ccc1O	Rpn11 block 56 (no result: UCH37 inh) | Rpn11 confirm inactive | MMP-2 counter inactive | Thrombin FP inactive
Cc1ccc(C(=O)N/N=C/c2c(O)ccc3ccccc23)cn1	Rpn11 block 122 (no result: UCH37 inh) | Rpn11 confirm inactive | MMP-2 counter inactive | Thrombin FP inactive
CCC(C)=NNc1nc2sc3c(c2c(=O)[nH]1)CC(C)(C)OC3	none (no result: Rpn11 block, PLCg1 inh, PLC-beta3 inh)
Cc1c(C=NNC(=O)C2COc3ccc(C(C)(C)C)cc3O2)c2ccccc2n1C (stereo not drawn)	none (no result: Rpn11 block, PLCg1 inh, PLC-beta3 inh)
O=S(=O)(c1ccccc1)c1nc(-c2ccco2)oc1NCCN1CCOCC1	none
O=C1/C(=C/c2ccc([N+](=O)[O-])cc2)C=C(c2ccccc2)N1c1ccccc1	Rpn11 block 40 | Rpn11 confirm inactive | MMP-2 counter inactive | Thrombin FP inactive
CCOc1cc(C=NNC(=O)c2ccc(CSc3nncn3C)cc2)ccc1OCC(=O)N1CCOCC1	none (no result: Rpn11 block, PLCg1 inh, PLC-beta3 inh)
O=C(O)CSc1cc(C(=O)c2ccccc2O)cn2c(=O)c3c(-c4ccccc4)csc3nc12	none
Cc1ccc(C=NNC(=S)NC(C)C)o1	none (no result: Rpn11 block, PLCg1 inh, PLC-beta3 inh)
COc1cc(/C=C/C(=O)OCC(=O)Nc2ccc3c(c2)OCCO3)ccc1O	none
Cc1nc2ccccc2c2oc(C(=O)N3CCC(N4CCCCC4)CC3)cc12	Rpn11 block 58 (no result: PLCg1 inh, PLC-beta3 inh) | Rpn11 confirm inactive | MMP-2 counter inactive | Thrombin FP inactive
Nn1c(SCC(=O)Nc2ccc(F)cc2)nnc1C1CCCCC1	none
CN(CC(=O)Nc1ccc(F)c(F)c1F)C(=O)CCc1nc2sc3c(c2c(=O)[nH]1)CCCC3	Rpn11 block 45 | Rpn11 confirm 59 | MMP-2 counter inactive | Thrombin FP inactive
CN(N=Cc1cccnc1)c1cnn(-c2ccc(F)c(Cl)c2)c(=O)c1Cl	none (no result: Rpn11 block, PLCg1 inh, PLC-beta3 inh)
CC(=O)c1cccc(NC(=O)CCc2nc3sc4c(c3c(=O)[nH]2)CCCC4)c1	Rpn11 block 44 | Rpn11 confirm 55 | MMP-2 counter inactive | Thrombin FP 41
CCN(CC)CCCNC(=O)c1nn(-c2ccc(OC)cc2OC)c(=O)c2ccccc12	Rpn11 block 48 | Rpn11 confirm inactive | MMP-2 counter inactive | Thrombin FP inactive
